VIM-2 inhibitor: blocks Pseudomonas aeruginosa VIM-2 metallo-beta-lactamase; purified VIM-2, nitrocefin hydrolysis, epi-absorbance fluorescence; AID 1527; 290,000 compounds, 0.89% hits; inhibition, % at 5.6 µM;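 active = inhibition above the mean of all tested compounds plus 3 SD, cutoff set per screening run, cut at about 7.5% in these data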;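 note: red hydrolysis product quenches plate fluorescence so inhibitors raise well fluorescence; 0% = enzyme with DMSO and 100% = DMSO without enzyme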
NadD block: NadD (S. aureus) enzyme inhibition; purified NadD enzyme, colorimetric absorbance read-out; inhibition, % at 20 µM; 360,000 compounds, 0.78% hits; AID 602399; in the data active = inhibition above about 26%
IMP-1 inhibitor: inhibitors of Pseudomonas aeruginosa IMP-1 metallo-beta-lactamase | purified IMP-1, nitrocefin hydrolysis, epi-absorbance fluorescence | inhibition, % at 5.6 µM | 290,000 compounds, 0.45% hits;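 active = inhibition above the mean plus 3 SD of all compounds in the same screening run, cut at about 4.5% in these data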;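 note: 0% = IMP-1 with DMSO and 100% = DMSO wells lacking enzyme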
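System: purified IMP-1 / Input: IMP-1 dispensed at 0.2 nM / Medium: 50 mM HEPES pH 7.1, 50 µM ZnSO4, 0.05% Brij 35 / Timing: 15 min enzyme–compound preincubation, then 25 min nitrocefin reaction, 25 °C / Technique: plate fluorescence quenching by hydrolysis product, ex 480/em 530 nm / Repeats: singlicate testing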
core dimer inh: HCV core protein dimerization inhibition | AID 1899 | inhibition, % at 5 µM | 300,000 compounds, 0.33% hits | TR-FRET GST/Flag-core106 dimerization, 1536-well;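 active = inhibition above the mean of all tested compounds plus 3 SD, set per screening campaign, cut at about 45% in these data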
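Material: GST/Flag-tagged HCV core106 proteins. Incubation: 4 h, 22.5 °C incubation. Read-out basis: inhibition (%) from 671 over 617 nm ratio. Measured by: TR-FRET, excitation 340 nm, emission 617 and 671 nm.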
Numbers without * were called inactive; · = not tested or not shown. Only some compounds are listed: those with a hit (about 1.9% of all), similar ones and a draw of the others.

SMILES | VIM-2 inhibitor | NadD block | IMP-1 inhibitor | core dimer inh
O=C(NNC(=O)c1nn(-c2ccc(F)cc2)ccc1=O)c1ccccc1Cl | -3 | 2 | 8.4* | -6
CC(C)Sc1nc2ccccc2n2cnnc12 | 11* | 3 | -2 | -2
FC(F)(F)c1cc(-c2cccs2)nc(-n2cc(Br)cn2)n1 | 1 | -2 | -3 | 7
CCOc1ccccc1-n1c(SCC(=O)N(CC)CC)nnc1-c1ccccn1 | -1 | -3 | 5.7* | -2
C[C@@H]1CN([C@H](C)CO)C(=O)CCCn2cc(nn2)CO[C@H]1CN(C)C(=O)Nc1ccc(-c2cccs2)cc1 | · | 1 | · | ·
Cc1ccc(N/C(CSC(N)=O)=N\S(=O)(=O)c2ccc(C)cc2)cc1 | -1 | -2 | 5.0* | -5
O=C(Cn1nnc(-c2ccccc2F)n1)Nc1ccc(S(=O)(=O)NC2CCCC2)cc1 | 1 | 8 | 5.0* | 3
O=C(Nc1ccc(Cl)cc1)C1Cc2c(-c3ccccc3Oc3ccccc3)ccnc2O1 (stereo not drawn) | · | 7 | · | ·
Cc1ccc(SCc2ccc(C(=O)Nc3cccnc3)cc2)cc1 | 2 | 7 | 15* | 1
CCN(CC)CCCNC(=O)c1ccc2c(Cl)c3c(nc2c1)CCCC3 | 9.3* | -1 | -3 | 0
O=C(CCc1ccccc1)N1CCN(Cc2ccc(F)cc2Cl)CC1 | -2 | -2 | -3 | 3
N#C/C(=C(/O)COC(=O)c1ccc2c(c1)OCCO2)c1nc2ccccc2[nH]1 | -1 | 29 | -3 | 58*
O=c1c2c3c(sc2[nH]c(=S)n1Cc1ccco1)CCC3 | -3 | 21 | -4 | 48*
CCN1CCN(c2nc(Nc3ccc(NC(C)=O)cc3)nc(Nc3ccc(NC(C)=O)cc3)n2)CC1 | 0 | -3 | -3 | -3
CC(OC(=O)c1ccc(NC(=O)CC#N)cc1)C(=O)Nc1ccc(Oc2ccccc2)cc1 (stereo not drawn) | -1 | 15 | -2 | 47*
COc1ccccc1NC(=O)COC(=O)c1cc2c(s1)CCC2 | · | -8 | · | ·
Cc1ccc(-c2cc(C(=O)NCCN3CCOCC3)no2)cc1 | -1 | -5 | 10* | 0
O=C1N=C(N2CCC(Cc3ccccc3)CC2)S/C1=C/c1cn[nH]c1-c1ccccc1 | -2 | 41* | -1 | 13
Cc1cc(C)c([N+](=O)[O-])cc1-c1ccc(/C=N/c2c(-c3ccco3)nc3ccccn23)o1 | 4 | 22 | 9.2* | 1
CN1CCC2(CC1)Nc1nc(SCc3ccc(Cl)cc3)nn1C1=C2CN(C)CC1 | 9.5* | -8 | 0 | -14
Cc1c(C(=O)O)sc2nc(/C=C/c3cccc(F)c3)[nH]c(=O)c12 | 2 | 1 | 2 | 7
CCCc1c(C(=O)N/N=C/c2ccc(OC)c(OCc3ccccc3)c2)nnn1-c1nonc1N | 0 | 12 | 0 | 8
N=C1/C(=C/c2ccc(-c3cccc(C(=O)O)c3)o2)C(=O)N=C2SC=C(c3ccccc3)N12 | 0 | 61* | 3 | 13
O=Cc1cc(N=Nc2cccc(C(=O)O)c2)ccc1O | -4 | 4 | 13* | -5
CCOC(=O)/C=c1\s/c(=C\c2c(OCC)ccc3ccccc23)c(=O)n1CC(=O)NCC1CCCO1 (stereo not drawn) | -1 | -10 | -4 | 0
SMILES | VIM-2 inhibitor | NadD block | IMP-1 inhibitor | core dimer inh
CCOc1ccc(NC(=O)c2cn(-c3ccc(OCC)cc3)c(=O)c3cc(OC)c(OC)cc23)cc1 | -2 | -6 | 0 | 17
Cn1c(SCC(=O)NC(=O)NCc2ccco2)nnc1-c1ccccc1 | 1 | 0 | 0 | 57*
O=C(NCCCn1ccnc1)C(=O)NCC(c1cccnc1)N1CCN(c2ccc(F)cc2)CC1 (stereo not drawn) | -1 | 0 | -3 | -23
O=C(COc1cc2oc(=O)c3c(c2cc1Cl)CCC3)NCc1ccccn1 | 10* | -4 | 2 | -11
O=C(c1ccoc1)N1CCN(c2cc(-c3ccccc3)nc3cc(-c4ccccc4)nn23)CC1 | · | 17 | · | ·
CCN(CC)CCC(C)OC(c1ccccc1)c1ccccc1 (stereo not drawn) | 0 | -4 | -1 | 1
CC(=O)c1ccc2c(c1)C1C=CCC1C(c1ccc(S(=O)(=O)N3CCOCC3)cc1)N2 (stereo not drawn) | -3 | 29 | -2 | 79*
COc1ccc(C(=O)OCCOc2cccc(Cl)c2)cc1S(=O)(=O)N1CCOCC1 | 1 | 0 | -4 | 5
c1ccc(COc2cccc(CNCc3ccccn3)c2)cc1 | 8.2* | -4 | -4 | -18
Cc1ccc2nc(C(Cl)(Cl)Cl)nc(N/N=C/c3ccncc3)c2c1 | 11* | -1 | -3 | 7
CCCCN(C(=O)Cc1ccc2c(c1)OCCO2)c1c(N)n(CCC)c(=O)[nH]c1=O | · | -4 | · | ·
CN(C)c1ccc(C(=S)N2CCCCCC2)cc1 | -2 | 6 | 5.5* | 5
O=C(OCc1ccco1)c1ccc(S(=O)(=O)N2CCCCC2)cc1 | -2 | 6 | -4 | 80*
N#CC(C(=O)NCc1ccccc1)c1nc2ccccc2nc1N1CCCC1 (stereo not drawn) | 0 | 2 | 8.2* | 6
CCC(NS(=O)(=O)c1ccc(C)cc1)C(=O)N1CCN(c2ccccn2)CC1 (stereo not drawn) | -2 | -1 | 4.5* | -1
CC(Oc1cc2oc(=O)c3c(c2cc1Cl)CCC3)C(=O)NCCCN1CCCC1=O (stereo not drawn) | 9.1* | 2 | -5 | -16
O=C1Nc2ccccc2/C1=C/c1cnc(-c2ccccc2)[nH]1 | -2 | 24 | 2 | 48*
CC(=O)c1ccc(Nc2cc(C)nc3nc(C)nn23)cc1 | 5 | 0 | -1 | -2
CC(=O)Nc1cccc(NC(=O)c2cc(-c3cccnc3)nc3ccc(Br)cc23)c1 | 0 | -8 | 5.2* | 18
O=C(c1ccccn1)N1CCCC(N2CCN(c3ccc(F)cc3)CC2)C1 (stereo not drawn) | -4 | -1 | -3 | 3
Cc1ccc(C(=O)OCC(=O)N2C(C)CCCC2C)cc1S(=O)(=O)N1CCOCC1 (stereo not drawn) | · | 0 | · | -4
COc1cccc2sc3ccc(NCc4ccc5c(c4)OCO5)cc3c(=O)c12 | 9.2* | 6 | -2 | 3
COc1cc(C#Cc2c(-c3cncn3C)n(C)c3ccc(Br)cc23)cc(OC)c1 | · | 17 | · | ·
CCOc1ccc(OCCCCN(C)C)cc1 | 3 | -3 | 35* | -2
CCOC(=O)c1cc2c(=O)n3cccc(C)c3nc2n(Cc2ccco2)c1=NC(=O)c1ccc(C)cc1 | · | 0 | · | ·
SMILES | VIM-2 inhibitor | NadD block | IMP-1 inhibitor | core dimer inh
Cc1cc(=O)oc2c(C)c(OCC(=O)N3CCN(c4cccc(Cl)c4)CC3)ccc12 | 1 | 4 | -2 | 18
COc1cc(N=Nc2ccccc2C(=O)O)ccc1O | -2 | -8 | -3 | -9
COC(=O)/C=C/CC(C)OS(N)(=O)=O (stereo not drawn) | -1 | 1 | -1 | -8
O=C(CCCSc1nnc(-c2cccs2)n1CC1CCCO1)c1ccccc1 (stereo not drawn) | 9.7* | 3 | -8 | 8
N#CC1(C#N)CC(C=O)=C(N)C1(C#N)CC(=O)c1ccc(F)cc1 (stereo not drawn) | -1 | 6 | 7.5* | -6
Cc1ccc(C)c(N2C(=O)CC(Cc3ccccc3)C2=O)c1 (stereo not drawn) | -1 | -8 | -2 | 5
O=C(Nc1nc(-c2ccccc2)cs1)C1CCCN(S(=O)(=O)c2cccc([N+](=O)[O-])c2)C1 (stereo not drawn) | -2 | 24 | -7 | 46*
COc1ccc2c(CC(=O)Nc3ccccc3OC)coc2c1 | -4 | 1 | -2 | 2
O=C(NCCC(F)(F)F)C1Cc2c(-c3ccccc3Oc3ccccc3)ccnc2O1 (stereo not drawn) | · | -7 | · | ·
O=C(O)c1nn(-c2ccc(F)cc2)ccc1=O | -1 | 1 | -5 | -11

Compound activity from PubChem.
